How the values were obtained:
[1] = tested on: potassium channel; details: read-out: in vitro IC50; electrophysiology; cited from earlier work
[2] = tested on: voltage-gated K^+ channels; assay: PET imaging and ex vivo γ counting of brain and blood in healthy rats; parameters: species or system Sprague Dawley rats
How it was run: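 Six–eight-week-old male and female Sprague Dawley rats received ~14.8 MBq tracer by tail vein, alone or with 5 mg/kg cold test compound (5–10 mg/kg in the ex vivo legend), in saline containing ≤10% […]. Rats underwent 60 min PET/CT under 2% isoflurane. Blood (cardiac puncture) and brain were then collected, weighed and γ-counted to give SUV ratios. Imaging used 4 rats; γ-counting used 15. Data are mean ± SD.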

[3] = arterial blood and radiometabolite analysis in nonhuman primates; assay type: in vivo, rhesus macaques
How it was run: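 Rhesus macaques were sedated with ketamine/xylazine IM and kept on isoflurane. Arterial blood was sampled manually via a posterior tibial catheter throughout PET to measure whole-blood and plasma radioactivity. Plasma from 3–120 min was filtered through a 10K filter (21 000 rcf, 8 °C, 15 min) and run on C18 radioHPLC in pH 12 phosphate/NaOH:MeCN 96:4 to obtain the parent fraction. Plasma-free fraction was measured in triplicate.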

[4] = tested on: voltage-gated K^+ channels; assay: dynamic brain PET imaging and pharmacokinetic modeling in nonhuman primates; assay type: in vivo, rhesus macaques
How it was run: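 Two male rhesus macaques (10 and 14 years; one with a prior craniotomy injury) each had two baseline scans. Tracer (291.5–330.1 MBq; 90.3–247.5 GBq/μmol) was infused over 3 min into the saphenous vein, followed by a saline flush, with 180 min list-mode PET/CT under isoflurane. Ten regional TACs were taken in MRI-template space. 1T and 2T models with metabolite-corrected input gave K1 and VT (AIC comparison), with Logan and MA1 also tested.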

[5] = tested on: voltage-gated K^+ channels; assay: Guo graphical comparison of regional VT between tracers in nonhuman primates; assay type: in vivo, rhesus macaques; details: for slope of VT correlation plot (Guo method; in vivo affinity ratio): both monkeys combined
How it was run: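 Per animal, regional VT of the test tracer (mean of two baseline scans) was regressed against regional VT of each reference 4-aminopyridine tracer. Linearity indicated a shared target, the y-intercept sign indicated relative signal-to-noise, and the slope with measured plasma-free fractions gave the in vivo affinity ratio. Pearson r was used, with Fisher-transformation t-distribution p-values for the regression and intercept.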

increase of whole brain to blood SUVR, coinjection group vs baseline group ([2]; 60 min, p = 0.017) [%] | time of peak radioactivity in the brain ([2]; PET brain time-activity curve) [min] | fraction unbound ([3]; male, rhesus monkey, arterial plasma) | time for WB to PL ratio to reach a plateau ([3]; monkey arterial blood) [min] | activity attributable to parent tracer in plasma (radioHPLC) ([3]; monkey arterial plasma, after 90 min) [%] | WB to PL radioactivity concentration ratio ([3]; monkey, 1 min postinjection, across all studies) | whole brain SUV ([4]; monkey brain, 3 min) | K1 (rate constant for transfer from plasma to brain tissue) ([4]; monkey whole brain, 1T2k1v model) [mL/min/cc] | total volume of distribution (VT) ([4]; striatum, monkey 1, 1T2k1v) [mL/cc] | total volume of distribution (VT) ([4]; striatum, monkey 2, 1T2k1v) [mL/cc] | total volume of distribution (VT) ([4]; white matter, monkey 1, 1T2k1v) [mL/cc] | total volume of distribution (VT) ([4]; white matter, monkey 2, 1T2k1v) [mL/cc] | SMILES | IC50 [1] [µM] | visibility of minor focal brain lesion on PET images ([4]; monkey 2 (M2), craniotomy site) | slope of VT correlation plot (Guo method; in vivo affinity ratio) ([5]; vs [^11C]3MeO4AP, p < 0.0001) | intercept of Guo plot (relative specific binding) ([5]; vs [^11C]3MeO4AP, p = 0.31) | slope of VT correlation plot (Guo method; in vivo affinity ratio) ([5]; vs [^18F]3F4AP, p = 0.0001) | intercept of Guo plot (relative specific binding) ([5]; vs [^18F]3F4AP, p = 0.91)
– | – | – | – | – | – | – | – | – | – | – | – | Cc1cnccc1N [3Me4AP, 3-methyl-4-aminopyridine] | 40 | – | – | – | – | –
43 | ≤ 3 | 0.94 ± 0.03 | ≤ 1 | ~90 | 1.28 ± 0.01 | 0.7 | ~0.035 | 4.67 | 4.68 | 3.61 | 3.78 | [11CH3]c1cnccc1N [[^11C]3Me4AP, 3-[^11C]Methyl-4-aminopyridine] | – | not visible | 0.73 | 0.67 | 1.93 | 0.10

Reference: PMC9732819 (ACS Chemical Neuroscience, 2022)
